Experiment [1] has as its system CCRF-CEM. Description: Inhibitory activity of compound against CCRF-CEM cells,a lymphoblastic leukemic of human origin propagated in suspension culture. It is filed as functional. The settings on record: read-out: ID50 (the source's name).
The subject of experiment [2] is L1210. Description: Increase in life span of treated animals relative to untreated controls expressed in murine L1210 leukemia at a dose of 45 mg/kg x4 after ip injection. It is filed as functional. The settings on record: Mus musculus, route intraperitoneal. In outline:
(§1)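 Mice implanted ip with 10⁵ L1210 leukemia cells on day 0. Treatment given ip once daily on days 1-4. Read-out is % ILS, the increase in life span of treated animals relative to untreated controls.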

Experiment [3] relates to Nucleic Acid. Description: Compound was tested for the extent of DNA binding in calf thymus at pH 7 TRIS buffer. It counts as nucleic-acid assay. Particulars: Bos taurus. The gist of the method:
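Spectral shift method with calf thymus DNA in Tris buffer, pH 7.0, at a drug/DNA molar ratio of 0.1. Binding extent is taken as the ratio of the absorbance of the drug–DNA mixture to that of drug alone at 480 nm.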

The test system of experiment [4] is L1210. Description: Increase in life span of treated animals relative to untreated controls expressed in murine L1210 leukemia at a dose of 90 mg/kg x4 after ip injection. It is filed as functional. Particulars: Mus musculus, route intraperitoneal. The gist of the method:
as §1

Experiment [5] deals with L1210. Description: Increase in life span of treated animals relative to untreated controls expressed in murine L1210 leukemia at a dose of 50 mg/kg x4 after ip injection; curative. Set-up: dose 50 mg/kg. It is filed as functional, organism-based. Particulars: Mus musculus.
In experiment [6] the test system is L1210. Description: Increase in life span of treated animals relative to untreated controls expressed in murine L1210 leukemia at a dose of 50.6 mg/kg x4 after ip injection. It is filed as functional. Particulars: Mus musculus, route intraperitoneal. The gist of the method:
as §1

Experiment [7] has as its system L1210. Description: Increase in life span of treated animals relative to untreated controls expressed in murine L1210 leukemia at a dose of 15 mg/kg x4 after ip injection. The settings on record: Mus musculus, route intraperitoneal. It counts as functional. In outline:
as §1

For experiment [8], the system named is L1210. Description: Increase in life span of treated animals relative to untreated controls expressed in murine L1210 leukemia at a dose of 4 mg/kg x4 after ip injection. It is filed as functional. The settings on record: Mus musculus, route intraperitoneal. The gist of the method:
as §1

For experiment [9], the system named is L1210. Description: Increase in life span of treated animals relative to untreated controls expressed in murine L1210 leukemia at a dose of 70 mg/kg x4 after ip injection. It is filed as functional. Particulars: Mus musculus, route intraperitoneal. The gist of the method:
as §1

The term ILS denotes how much longer treated animals lived than controls. Low readings indicate a small benefit in survival, high ones a large benefit in survival. Turning to `COc1cccc2c1C(=O)c1c(O)c3c(c(O)c1C2=O)C[C@@](O)(C(C)=O)C[C@@H]3O[C@H]1O[C@H](C)[C@@H](NC(=O)C(F)(F)F)[C@H]1O`, the IC50 in [1] amounted to 890 nM. In experiment [2], this compound registered an ILS at 45 mg/kg of 55%.
As for `COc1cccc2c1C(=O)c1c(O)c3c(c(O)c1C2=O)C[C@@](O)(C(C)=O)C[C@@H]3O[C@@H]1O[C@H](CO)[C@@H](O)[C@H](O)[C@H]1N`, the IC50 in experiment [1] is 3040 nM. The Extent of DNA binding in experiment [3] is 0.82. This compound had an ILS at 90 mg/kg in [4] of 60%.
For `CCCCC(=O)OCC(=O)[C@]1(O)Cc2c(O)c3c(c(O)c2[C@@H](OC2CC(NC(=O)C(F)(F)F)C(O)C(C)O2)C1)C(=O)c1c(OC)cccc1C3=O` (some centres undefined), in experiment [1], the IC50 stood at 240 nM. This compound yielded an Extent of DNA binding in experiment [3] of 0.96. In addition, the ILS result in [5] is recorded as “Curative”.
`COc1cccc2c1C(=O)c1c(O)c3c(c(O)c1C2=O)C[C@@](O)(C(C)=O)C[C@@H]3O[C@@H]1O[C@H](C)[C@@H](N)[C@H]1O`: in experiment [1], the IC50 was 210 nM. Also, the Extent of DNA binding in [3] was found to be 0.86. The ILS at 50.6 mg/kg in [6] stood at 55%.
With `COc1cccc2c1C(=O)c1c(O)c3c(c(O)c1C2=O)C[C@@](O)(C(C)=O)C[C@@H]3O[C@H]1O[C@H](C)[C@@H](N)[C@H]1O`, the IC50 in experiment [1] worked out at 280 nM. This compound also showed an Extent of DNA binding in experiment [3] of 0.8. For the same compound, in experiment [7], the ILS at 15 mg/kg turned out to be 22%.
Take `COc1cccc2c1C(=O)c1c(O)c3c(c(O)c1C2=O)C[C@@](O)(C(=O)CO)C[C@@H]3O[C@H]1C[C@H](N)[C@H](O)[C@H](C)O1` [DOXORUBICIN]: in experiment [1], the IC50 came to 66 nM. This compound also had an Extent of DNA binding in experiment [3] of 0.62. This compound gave an ILS at 4 mg/kg in experiment [8] of 66%.
Regarding `COc1cccc2c1C(=O)c1c(O)c3c(c(O)c1C2=O)C[C@@](O)(C(C)=O)C[C@@H]3O[C@@H]1O[C@H](C)[C@@H](NC(=O)C(F)(F)F)[C@H]1O`, the IC50 in experiment [1] was found to be 1080 nM. The same compound displayed an ILS at 70 mg/kg in [9] of 66%.

The values above are taken from ChEMBL document CHEMBL1121927, “Adriamycin analogues. Novel anomeric ribofuranoside analogues of daunorubicin” (1982).
